Measured values published in ChEMBL document CHEMBL3259678 (ACS Med Chem Lett, 2014).
pEC50, pIC50, pKi: −log10 of the molar value. Activity calls are given as the source filed them. No cut-off for these calls is given here.

Assays:
[1] = biological target: T1, Proteasome subunit beta type-8 (Homo sapiens) (UniProt P28062); assay: (§1) Inhibition of immunoproteasome-20S subunit beta5i in human PBMC assessed as substrate hydrolysis using suc-LLVY-AMC as substrate measured for 120 mins by fluorescence analysis
T1 sequence (whole entry): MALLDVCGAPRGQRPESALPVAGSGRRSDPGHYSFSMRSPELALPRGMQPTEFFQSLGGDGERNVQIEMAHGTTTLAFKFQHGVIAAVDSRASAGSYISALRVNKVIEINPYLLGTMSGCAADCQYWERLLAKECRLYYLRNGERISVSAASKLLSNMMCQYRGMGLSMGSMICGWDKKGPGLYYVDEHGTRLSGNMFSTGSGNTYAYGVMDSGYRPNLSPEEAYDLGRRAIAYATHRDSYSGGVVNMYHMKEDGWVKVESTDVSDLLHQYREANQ

[2] = biological target: T2, Proteasome subunit beta type-8 (Homo sapiens, UniProt P28062); assay: as §1
T2 sequence (P28062 whole entry): T1 sequence (whole entry)

[3] = biological target: T1, Proteasome subunit beta type-8 (Homo sapiens); assay: Ratio of Kinact to Ki for immunoproteasome-20S subunit beta5i in human PBMC using suc-LLVY-AMC as substrate measured for 120 mins by fluorescence analysis
Outline: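 Progress curves of hu i-20S suc-LLVY-AMC hydrolysis recorded at several inhibitor concentrations. kobs for each curve fitted to equation I. kobs plotted against inhibitor concentration and fitted hyperbolically (two-step mechanism) to give kinact/KI.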

Homo sapiens [4] = species on record: Homo sapiens; assay: Inhibition of constitutive proteasome 20S subunit beta5c in human RBC assessed as substrate hydrolysis using suc-LLVY-AMC as substrate measured for 120 mins by fluorescence analysis
Homo sapiens [5] = species on record: Homo sapiens; assay: Ratio of Kinact/Ki for immunoproteasome-20S subunit beta5i in human PBMC to Kinact/Ki for constitutive proteasome 20S subunit beta5c in human RBC
[6] = biological target: T1, Proteasome subunit beta type-8 (Homo sapiens); assay: Inhibition of immunoproteasome-20S subunit beta5i in human PBMC assessed as substrate hydrolysis using suc-LLVY-AMC as substrate by fluorescence analysis; conditions: TDE = time-dependent effect
Outline: (§2)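 Purified human i-20S preincubated with inhibitor for 15 min before suc-LLVY-AMC was added; inhibitor ranged from 9.8 nM to 100 μM. AMC fluorescence release read. IC50 from the concentration–response; where β2i/β1i inhibition exceeded 80% at 100 μM, IC50 was also determined.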

[7] = Half life of the compound in RPMI medium at 75 uM by UPLC/MS analysis; type: physicochemical
Outline: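 Stability measured in tissue culture medium; reported as t1/2 in minutes.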

[8] = biological target: T1, Proteasome subunit beta type-8 (Homo sapiens); assay: Inhibition of immunoproteasome 20S subunit beta5i in human Karpas 1106p cell extract at 1 uM
Outline: (§3)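 Cell-free extracts of Karpas 1106p cells incubated with inhibitor at various concentrations. β5i activity in the lysate then measured; reported as percent inhibition at each concentration.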

[9] = biological target: T1, Proteasome subunit beta type-8 (Homo sapiens); assay: Inhibition of immunoproteasome 20S subunit beta5i in human Karpas 1106p cell extract at 10 uM; outline: as §3
[10] = biological target: T1, Proteasome subunit beta type-8 (Homo sapiens); assay: Inhibition of immunoproteasome 20S subunit beta5i in human Karpas 1106p cell extract at 100 uM; outline: as §3
26S proteasome = assay: Inhibition of chymotrypsin-like activity of 26S proteasome in intact human Karpas 1106p cells assessed as substrate hydrolysis using Suc-LLVY-(D)-aminoluciferin as substrate after 3 hrs by cell-based Proteasome-Glo assay
Outline: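 Intact Karpas 1106p cells, a human lymphoma line that expresses i-20S constitutively without IFN-γ or TNF-α stimulation. 26S proteasome activity read by cell-based Proteasome-Glo luminescence over a range of inhibitor concentrations. EC50 derived from the dose–response.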

[11] = biological target: T1, Proteasome subunit beta type-8 (Homo sapiens); assay: Inhibition of immunoproteasome 20S subunit beta5i in human Karpas 1106p cells assessed as accumulation of polyubiquitinylated proteins at 2.5 to 25 uM after 4 hrs by western blot analysis; type: cell-based
Outline: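 Karpas 1106p cells treated with inhibitor at the indicated concentrations for 4 h at 37 °C. Polyubiquitinated proteins then detected by Western blot.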

[12] = biological target: T1, Proteasome subunit beta type-8 (Homo sapiens); conditions: 1 nM
[13] = biological target: T1, Proteasome subunit beta type-8 (Homo sapiens); conditions: 10 to 100 nM
[14] = biological target: T2, Proteasome subunit beta type-8; assay: Inhibition of immunoproteasome-20S subunit beta5i in human PBMC assessed as substrate hydrolysis using suc-LLVY-AMC as substrate preincubated for 15 mins prior to substrate challenge measured for 120 mins by fluorescence analysis; outline: as §2

| Structure (SMILES) | Kinact [1] [s⁻¹] | pKi [2] | Ratio [3] [M⁻¹ s⁻¹] | Ratio (Homo sapiens [4]) [M⁻¹ s⁻¹] | Ratio (Homo sapiens [5]) | inhibition [6] | half-life at 75 µM [7] [h] | inhibition [8] [%] | inhibition [9] [%] | inhibition [10] | pEC50 (26S proteasome) | inhibition [11] | inhibition [12] [%] | inhibition [13] [%] | pIC50 [14] |
| --- | --- | --- | --- | --- | --- | --- | --- | --- | --- | --- | --- | --- | --- | --- | --- |
| CC(=O)N[C@H](Cc1ccccc1)C(=O)Nc1ccc(-c2nsc(=O)o2)cc1 | 0.00053 | 5.46 | 151 | 0.7 | 215 | – | 0.878 | 40 | 65 | Active | 4.81 | Active | – | – | – |
| CC(=O)N[C@H](Cc1ccccc1)C(=O)Nc1cccc(-c2nsc(=O)o2)c1 | – | – | 6.6 | 0.34 | 19 | – | – | – | – | – | – | – | – | – | – |
| CC(C)C[C@H](NC(=O)[C@H](Cc1ccccc1)NC(=O)c1cnccn1)B(O)O | – | – | – | – | – | – | – | – | – | – | – | – | 58 | 90 | – |
| O=c1oc(-c2ccccc2)ns1 | 0.00093 | 5.10 | 118 | 14.8 | 8 | tde | – | – | – | – | – | – | – | – | – |
| [N-]=[N+]=Nc1ccc(-c2nsc(=O)o2)cc1 | 0.00092 | 5.46 | 263 | 23.7 | 11 | tde | – | – | – | – | – | – | – | – | – |
| CC(=O)Nc1cccc(-c2nsc(=O)o2)c1 | – | – | 83 | 3.2 | 26 | – | 1.36 | 60 | > 90 | Active | 5.38 | Active | – | – | – |
| O=c1oc(-c2cccc(F)c2)ns1 | – | – | 20 | 13.2 | 1.5 | – | – | – | – | – | – | – | – | – | – |
| O=c1oc(-c2cccc(-c3ccccc3)c2)ns1 | 0.001 | 5.22 | 168 | 0.4 | 420 | tde | – | – | – | – | – | – | – | – | – |

Continued, values first:

| Kinact [1] [s⁻¹] | pKi [2] | Ratio [3] [M⁻¹ s⁻¹] | Ratio (Homo sapiens [4]) [M⁻¹ s⁻¹] | Ratio (Homo sapiens [5]) | inhibition [6] | half-life at 75 µM [7] [h] | inhibition [8] [%] | inhibition [9] [%] | inhibition [10] | pEC50 (26S proteasome) | inhibition [11] | inhibition [12] [%] | inhibition [13] [%] | pIC50 [14] | Structure (SMILES) |
| --- | --- | --- | --- | --- | --- | --- | --- | --- | --- | --- | --- | --- | --- | --- | --- |
| 0.00037 | 5.96 | 341 | 2.4 | 142 | – | – | – | – | – | – | – | – | – | – | CC(C)(C)OC(=O)Nc1ccc(-c2nsc(=O)o2)cc1 |
| 0.00042 | 5.77 | 239 | 1.4 | 171 | tde | – | – | – | – | – | – | – | – | – | O=c1oc(-c2cc(O)c(O)c(O)c2)ns1 |
| 0.00026 | 5.96 | 225 | 0.13 | 1730 | tde | – | – | – | – | – | – | – | – | – | O=c1oc(-c2ccc3[nH]ccc3c2)ns1 |
| 0.00033 | 5.74 | 187 | 1.6 | 117 | tde | – | – | – | – | – | – | – | – | – | O=c1oc(-c2ccccc2C(F)(F)F)ns1 |
| 0.00026 | 5.92 | 214 | 2.3 | 93 | tde | – | – | – | – | – | – | – | – | – | O=c1oc(-c2cccc(CN3CCOCC3)c2)ns1 |
| 0.00154 | 5.85 | 1090 | 0.23 | 4750 | – | – | – | – | – | – | – | – | – | – | O=c1oc(-c2ccc(-c3ccccc3)cc2)ns1 |
| 0.0001 | 6.28 | 193 | 0.13 | 1490 | tde | – | – | – | – | – | – | – | – | – | CC(=O)N[C@@H](Cc1ccccc1)C(=O)Nc1ccc(-c2nsc(=O)o2)cc1 |
| 0.00077 | 6.12 | 1010 | 10.1 | 100 | – | – | – | – | – | – | – | – | – | 6.66 | Cc1sc(-c2nsc(=O)o2)cc1[N+](=O)[O-] |
| 0.00038 | 6.38 | 913 | 10.3 | 89 | tde | – | – | – | – | – | – | – | – | – | O=c1oc(-c2cccc([N+](=O)[O-])c2)ns1 |
| 0.00025 | 5.70 | 129 | 0.2 | 645 | – | – | – | – | – | – | – | – | – | – | O=c1oc(-c2ccccn2)ns1 |
